Experimental data from paper PMC11649739 (Clinical Pharmacokinetics, 2024).
Values joined by “and” are separate entries in the source; they are usually repeats but may differ in a detail not shown here. Identical values can stand only once. Like-named read-outs stand apart in the source and are kept apart here.

How the values were obtained:
[1] = type: in vivo, human; settings: human, plasma, oral; for AUC: Entire AUC; for Cmax: Entire Cmax
Procedure, shortened: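 Ensitrelvir was dosed once daily, 375 mg on day 1 then 125 mg on days 2–5, or 750/250 mg. A population PK model was fitted to 8034 plasma concentrations from 2060 healthy and SARS-CoV-2-infected participants: two-compartment, first-order absorption, with covariates tested on CL/F. Empirical Bayesian estimates from the final model were used to calculate individual exposures for SCORPIO-SR phase III participants.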

[2] = cited from earlier work
[3] = test system: SARS-CoV-2; type: in vivo, human
Procedure, shortened: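 Phase III SCORPIO-SR participants received ensitrelvir or placebo. Dosing was once daily for 5 days, either 375 mg on day 1 then 125 mg on days 2–5, or 750 mg then 250 mg. Day-1 C24 (also Cmax and AUC) came from empirical Bayesian post hoc estimates. For placebo these were set to 0. Exposures were split into quartiles and boxplotted against change from baseline in viral RNA on day 4. Sub-LLOQ RNA values were set to LLOQ.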

[4] = Mean, 250 mg group: 750 mg on day 1 and 250 mg on days 2–5
[5] = Median, 250 mg group: 750 mg on day 1 and 250 mg on days 2–5
[6] = body weight 35.0 and 156.0 kg vs median
[7] = final model no. 511, body weight 62.6 kg

Cn1cnc(Cn2c(=O)[nH]/c(=N\c3cc4cn(C)nc4cc3Cl)n(Cc3cc(F)c(F)cc3F)c2=O)n1 [ensitrelvir]
concentration at 24 h ([1]; C24_d1, Maximum, 125 mg group: 375 mg on day 1 and 125 mg on days 2–5, 24 h postdose on day 1): 27600 ng/mL | concentration at 24 h ([1]; C24_d1, Maximum, 250 mg group: 750 mg on day 1 and 250 mg on days 2–5, 24 h postdose on day 1): 61000 ng/mL | concentration at 24 h ([1]; C24_d1, Mean, 125 mg group: 375 mg on day 1 and 125 mg on days 2–5, 24 h postdose on day 1): 16600 ng/mL | concentration at 24 h ([1]; C24_d1, Mean, 250 mg group: 750 mg on day 1 and 250 mg on days 2–5, 24 h postdose on day 1): 34800 ng/mL | concentration at 24 h ([1]; C24_d1, Median, 125 mg group: 375 mg on day 1 and 125 mg on days 2–5, 24 h postdose on day 1): 16500 ng/mL | concentration at 24 h ([1]; C24_d1, Median, 250 mg group: 750 mg on day 1 and 250 mg on days 2–5, 24 h postdose on day 1): 34200 ng/mL | concentration at 24 h ([1]; C24_d1, Minimum, 125 mg group: 375 mg on day 1 and 125 mg on days 2–5, 24 h postdose on day 1): 8430 ng/mL | concentration at 24 h ([1]; C24_d1, Minimum, 250 mg group: 750 mg on day 1 and 250 mg on days 2–5, 24 h postdose on day 1): 19400 ng/mL | concentration at 24 h ([1]; C24_d5, Maximum, 125 mg group: 375 mg on day 1 and 125 mg on days 2–5, 24 h postdose on day 5): 35200 ng/mL | concentration at 24 h ([1]; C24_d5, Maximum, 250 mg group: 750 mg on day 1 and 250 mg on days 2–5, 24 h postdose on day 5): 80900 ng/mL | concentration at 24 h ([1]; C24_d5, Mean, 125 mg group: 375 mg on day 1 and 125 mg on days 2–5, 24 h postdose on day 5): 19500 ng/mL | concentration at 24 h ([1]; C24_d5, Mean, 250 mg group: 750 mg on day 1 and 250 mg on days 2–5, 24 h postdose on day 5): 41800 ng/mL | concentration at 24 h ([1]; C24_d5, Median, 125 mg group: 375 mg on day 1 and 125 mg on days 2–5, 24 h postdose on day 5): 19200 ng/mL | concentration at 24 h ([1]; C24_d5, Median, 250 mg group: 750 mg on day 1 and 250 mg on days 2–5, 24 h postdose on day 5): 40800 ng/mL | concentration at 24 h ([1]; C24_d5, Minimum, 125 mg group: 375 mg on day 1 and 125 mg on days 2–5, 24 h postdose on day 5): 10500 ng/mL | concentration at 24 h ([1]; C24_d5, Minimum, 250 mg group: 750 mg on day 1 and 250 mg on days 2–5, 24 h postdose on day 5): 24300 ng/mL | AUC ([1]; Mean, 125 mg group: 375 mg on day 1 and 125 mg on days 2–5): 2570 µg·h/mL | AUC [1, 4]: 5430 µg·h/mL | AUC ([1]; Median, 125 mg group: 375 mg on day 1 and 125 mg on days 2–5): 2530 µg·h/mL | AUC [1, 5]: 5320 µg·h/mL | Cmax [1, 4]: 56400 ng/mL | Cmax [1, 5]: 55100 ng/mL | effect of food intake on pharmacokinetic profiles [2]: not substantially affected | recovered in the urine as unchanged ensitrelvir ([2]; dose groups ranging from 20 to 1000 mg): 12.9–21.8% | effect of fed state on Cmax ([2]; fed state with a high-fat/high-calorie meal vs fasted, phase I study): not affected | pharmacokinetic profiles among various populations ([2]; including healthy white participants): not meaningfully different | terminal elimination half-life (t½,z) ([2]; single administration): 42.2 to 48.1 h | increase of Cmax and AUC0–inf with dose ([2]; single oral administration, 20 to 2000 mg, fasted state): almost dose-proportional | time at which maximum plasma concentration is reached ([2]; single oral administration): around 2.50 h | antiviral effects between the 375/125 mg and 750/250 mg doses ([3]; C24 on day 1 between 8.43 and 61.0 μg/mL): did not differ | virus RNA decrease across exposure categories (C24 on day 1 quartiles) ([3]; day 4, within the exposure range evaluated, phase III of SCORPIO-SR): decreased to a similar extent in all categories | change from baseline in the amount of SARS-CoV-2 viral RNA on day 4, versus placebo ([3]; ensitrelvir dosing groups, phase III of SCORPIO-SR): lower in the ensitrelvir dosing group than in the placebo group | Interindividual variability of CL/F (base model): 28.9% | Interindividual variability of Ka (base model): 88.1% | Interindividual variability of Vc/F (base model): 23.2% | range of the ratios of the minimum and maximum values to the median of BW for AUC [6]: 0.623–1.353 | range of the ratios of the minimum and maximum values to the median of BW for Cmax [6]: 0.410–1.741 | Interindividual variability of CL/F, Estimate (95% CI) (final model no. 511): 21.3% and 21.3 (19.7–22.8) % | Interindividual variability of Ka, Estimate (95% CI) (final model no. 511): 72.9% and 72.9 (64.3–80.6) % | Interindividual variability of Vc/F, Estimate (95% CI) (final model no. 511): 14.7% and 14.7 (12.8–16.3) % | Intraindividual variability: additive residual error, Estimate (95% CI) (final model no. 511): 0.0317 (0.0224–0.0410) µg/mL | Intraindividual variability: proportional residual error, Estimate (95% CI) (final model no. 511): 19.9 (18.5–21.3) % | Q/F, Estimate (95% CI) (final model no. 511): 0.539 (0.321–0.757) L/h | Vp/F, Estimate (95% CI) (final model no. 511): 2.50 (1.80–3.20) L | CL/F, Estimate (95% CI) [7]: 0.211 (0.208–0.214) L/h | Vc/F, Estimate (95% CI) [7]: 14.7 (13.9–15.5) L | Additive residual error, Bootstrap estimate Median (95% CI) (final model no. 511, bootstrap): 0.0331 (0.00945–0.0570) µg/mL | CL/F, Bootstrap estimate Median (95% CI) (final model no. 511, bootstrap): 0.211 (0.207–0.214) L/h | Effect of body weight on Vc/F, Bootstrap estimate Median (95% CI) (final model no. 511, bootstrap): 1.04 (0.959–1.11) | Effect of food on Ka, Bootstrap estimate Median (95% CI) (final model no. 511, bootstrap): 0.599 (0.447–1.00) | Effect of formulation on Ka, Bootstrap estimate Median (95% CI) (final model no. 511, bootstrap): 0.367 (0.280–0.469) | Interindividual variability of CL/F, Bootstrap estimate Median (95% CI) (final model no. 511, bootstrap): 21.3 (20.0–23.0) % | Interindividual variability of Ka, Bootstrap estimate Median (95% CI) (final model no. 511, bootstrap): 72.1 (64.4–80.4) % | Interindividual variability of Vc/F, Bootstrap estimate Median (95% CI) (final model no. 511, bootstrap): 14.6 (12.7–16.5) % | Ka, Bootstrap estimate Median (95% CI) (final model no. 511, bootstrap): 1.50 (1.23–1.80) 1/h | Proportional residual error, Bootstrap estimate Median (95% CI) (final model no. 511, bootstrap): 19.8 (18.6–21.2) % | Q/F, Bootstrap estimate Median (95% CI) (final model no. 511, bootstrap): 0.534 (0.331–0.823) L/h | Vc/F, Bootstrap estimate Median (95% CI) (final model no. 511, bootstrap): 14.8 (13.9–15.5) L | Vp/F, Bootstrap estimate Median (95% CI) (final model no. 511, bootstrap): 2.49 (1.74–3.26) L | Effect of formulation on Ka, Estimate (95% CI) (final model no. 511, multiplier, tablet vs suspension): 0.362 (0.262–0.462) | Effect of body weight on Vc/F, Estimate (95% CI) (final model no. 511, power exponent on body weight/62.6): 1.04 (0.960–1.12) | Ka, Estimate (95% CI) (final model no. 511, typical value (suspension, not within 2 h after a meal)): 1.50 (1.25–1.75) 1/h
